Data on twelve molecules can be found in ChEMBL document CHEMBL1149615, “Design, synthesis, and biological evaluation of LNA nucleosides as adenosine A3 receptor ligands” (Bioorg Med Chem, 2007).

Common to all, as to assay type: functional
The target of experiment [1] is T1, Adenosine receptor A1 (Homo sapiens, UniProt P30542).
T1 sequence (P30542 whole entry): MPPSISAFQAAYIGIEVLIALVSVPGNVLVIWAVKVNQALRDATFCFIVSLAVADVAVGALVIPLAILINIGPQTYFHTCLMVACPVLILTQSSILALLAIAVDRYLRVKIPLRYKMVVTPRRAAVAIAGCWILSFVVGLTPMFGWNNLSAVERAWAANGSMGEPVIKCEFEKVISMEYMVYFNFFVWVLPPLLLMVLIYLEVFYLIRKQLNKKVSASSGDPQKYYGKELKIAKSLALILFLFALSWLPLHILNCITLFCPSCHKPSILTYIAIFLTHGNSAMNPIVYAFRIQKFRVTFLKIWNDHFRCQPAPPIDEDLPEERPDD
Nature of the experiment: Antagonist activity at human adenosine A1 receptor. A digest of the protocol:
(§1)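 Clones coexpressing mitochondrial apoaequorin and Gα16 were collected in PBS with 5 mM EDTA. They were loaded with 5 µM coelenterazine H for 4 h at room temperature, washed, and mixed with compound, and aequorin light was recorded for 30 s. Duplicates at eight concentrations from 3000 to 1 nM were fitted by sigmoidal nonlinear regression and expressed as percent of agonist response.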

For experiment [2], the target named is T2, Adenosine receptor A3 (Homo sapiens) (UniProt P0DMS8).
T2 sequence (whole entry): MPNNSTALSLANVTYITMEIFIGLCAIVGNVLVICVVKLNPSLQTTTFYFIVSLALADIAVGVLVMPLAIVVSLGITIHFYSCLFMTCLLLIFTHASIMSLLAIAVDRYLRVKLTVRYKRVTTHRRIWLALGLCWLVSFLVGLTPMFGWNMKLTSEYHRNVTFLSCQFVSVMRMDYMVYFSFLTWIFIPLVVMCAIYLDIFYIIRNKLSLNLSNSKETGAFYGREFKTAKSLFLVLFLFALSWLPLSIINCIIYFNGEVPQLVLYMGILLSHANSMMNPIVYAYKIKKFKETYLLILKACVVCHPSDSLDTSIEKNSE
Nature of the experiment: (§2) Antagonist activity at human adenosine A3 receptor after 15 to 30 mins.

For experiment [3], the target named is T3, Adenosine receptor A3 (Homo sapiens, UniProt P0DMS8).
T3 sequence (P0DMS8 whole entry): T2 sequence (whole entry)
Nature of the experiment: Agonist activity at human adenosine A3 receptor after 15 to 30 mins. In a few lines: (§3)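 AequoScreen cells expressing recombinant human A3 receptor and Gα16 were cultured at least one week, harvested with PBS-EDTA, and loaded overnight at room temperature with coelenterazine H in DMEM-F12 with 0.1% BSA. Cells were injected onto compound and aequorin luminescence was read. Duplicates at 100 µM–0.01 nM (eight concentrations) were normalised to saturating (EC100) IB-MECA to give EC50.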

Experiment [4] addresses T1, Adenosine receptor A1. The experiment is described as follows: Agonist activity at human adenosine A1 receptor. A digest of the protocol: as §1
For experiment [5], the target named is T3, Adenosine receptor A3. The description is as §2.
In experiment [6] the target is T2, Adenosine receptor A3 (Homo sapiens). The experiment is described as follows: Agonist activity at human adenosine A3 receptor after 15 to 30 mins relative to IB-MECA. A digest of the protocol: as §3

pEC50, pIC50: −log10 of the molar value. A value given as a limit tells only on which side of the number the result lay.

Turning to `CNC(=O)[C@@]12CN[C@@H]([C@H](n3cnc4c(NCc5cccc(I)c5)ncnc43)O1)[C@@H]2O`, the pIC50 (commonly −log10 of the IC50, conventionally taken in molar units) against Adenosine receptor A1 [1] was under 5.52. The Imax in experiment [2] turned out to be 100%. Moreover, the values for the pEC50 at Adenosine receptor A3 [3] and on Adenosine receptor A1 [4] were under 4.00 and under 5.52, respectively.
With `CO[C@@H]1[C@H](O)[C@@H](CO)O[C@H]1n1cnc2c(NCc3cccc(I)c3)ncnc21`, the figures for the pIC50 against Adenosine receptor A1 [1] and against Adenosine receptor A3 [5] were under 5.52 and 8.77, respectively. The same molecule gave an Imax in experiment [2] of 100%. Also, the pEC50 – broadly, −log10 of the EC50, conventionally taken in molar units – on Adenosine receptor A3 [3] is under 4.00; on Adenosine receptor A1 [4], under 5.52.
The molecule `CNC(=O)[C@@]12CN[C@@H]([C@H](n3cnc4c(N)ncnc43)O1)[C@@H]2O` showed a pIC50 at Adenosine receptor A3 [5] of 6.77. Besides, the Imax in experiment [2] was determined as 100%. This molecule had a pEC50 on Adenosine receptor A3 [3] of under 4.00.
With `CNC(=O)[C@H]1O[C@@H](n2cnc3c(N)ncnc32)[C@H](OC)[C@@H]1O`, in experiment [6], the Emax (as a rule, the greatest response seen or fitted, relative to the assay's reference) turned out to be 100%. The same molecule gave a pEC50 at Adenosine receptor A3 [3] of 6.34.
The molecule `Nc1ncnc2c1ncn2[C@@H]1O[C@@]2(CO)CN[C@@H]1[C@@H]2O` gave a pIC50 against Adenosine receptor A3 [5] of under 4.00. The pEC50 at Adenosine receptor A3 [3] was under 4.00.
On to `CNC(=O)[C@@]12CO[C@@H]([C@H](n3cnc4c(N)ncnc43)O1)[C@@H]2O`, for which, at Adenosine receptor A3 [5], the pIC50 was under 4.00. Besides, the pEC50 at Adenosine receptor A3 [3] was under 4.00.
As for `CO[C@@H]1[C@H](O)[C@@H](CO)O[C@H]1n1cnc2c(N)ncnc21`, the negative-log IC50 (pIC50) at Adenosine receptor A1 [1] is under 5.52; against Adenosine receptor A3 [5], 7.82. Besides, the Imax in experiment [2] amounted to 100%. For the same molecule, the pEC50 at Adenosine receptor A3 [3] is under 4.00; on Adenosine receptor A1 [4] it was under 5.52.
Consider `OC[C@@]12CN[C@@H]([C@H](n3cnc4c(NCc5cccc(I)c5)ncnc43)O1)[C@@H]2O`, for which the figures for the pIC50 at Adenosine receptor A1 [1] and on Adenosine receptor A3 [5] were under 5.52 and 8.09, respectively. Besides, in experiment [2], the Imax is 100%. For the same molecule, the pEC50 is under 4.00 on Adenosine receptor A3 [3] and under 5.52 on Adenosine receptor A1 [4].
As to `CNC(=O)[C@H]1O[C@@H](n2cnc3c(NCc4cccc(I)c4)ncnc32)[C@H](OC)[C@@H]1O`, the Emax in experiment [6] is 100%. The same molecule had a pIC50 against Adenosine receptor A1 [1] of under 5.52. Moreover, the figures for the pEC50 at Adenosine receptor A3 [3] and on Adenosine receptor A1 [4] were 8.72 and under 5.52, respectively.
Consider `CNC(=O)[C@@]12CO[C@@H]([C@H](n3cnc4c(NCc5cccc(I)c5)ncnc43)O1)[C@@H]2O`, for which the negative logarithm of the IC50 (pIC50) at Adenosine receptor A3 [5] was under 4.00. Further, the pEC50 at Adenosine receptor A3 [3] was under 4.00.
As for `OC[C@@]12CO[C@@H]([C@H](n3cnc4c(NCc5cccc(I)c5)ncnc43)O1)[C@@H]2O`, the pIC50 against Adenosine receptor A3 [5] was 6.82. The molecule also showed an Imax in experiment [2] of 100%. The same molecule had a pEC50 on Adenosine receptor A3 [3] of under 4.00.
`Nc1ncnc2c1ncn2[C@@H]1O[C@@]2(CO)CO[C@@H]1[C@@H]2O`: the pIC50 on Adenosine receptor A3 [5] is under 4.00. This molecule also had a pEC50 on Adenosine receptor A3 [3] of under 4.00.
